ChEMBL document CHEMBL5365527, “Structure-Guided Design of Nurr1 Agonists Derived from the Natural Ligand Dihydroxyindole” (J Med Chem, 2023)
Active and inactive are the calls of the source. The rule behind the calls is not given here.

How the values were obtained:
[1] = system: HEK-293T; assay: Cytotoxicity against human HEK293T cells co-transfected with Gal4-fused human Nurr1 LBD and pFR-Luc/pRL-SV40 assessed as decrease in renilla luciferase activity at 100 uM incubated for 16 hrs by Dual-Glo luciferase assay relative to control
[2] = molecular target: T1, Nuclear receptor subfamily 4 group A member 2 (Homo sapiens, UniProt P43354); assay: Binding affinity to Nurr1 LBD (unknown origin) assessed as dissociation constant by Isothermal titration calorimetry
T1 sequence (P43354 whole entry, the tested form may be a part): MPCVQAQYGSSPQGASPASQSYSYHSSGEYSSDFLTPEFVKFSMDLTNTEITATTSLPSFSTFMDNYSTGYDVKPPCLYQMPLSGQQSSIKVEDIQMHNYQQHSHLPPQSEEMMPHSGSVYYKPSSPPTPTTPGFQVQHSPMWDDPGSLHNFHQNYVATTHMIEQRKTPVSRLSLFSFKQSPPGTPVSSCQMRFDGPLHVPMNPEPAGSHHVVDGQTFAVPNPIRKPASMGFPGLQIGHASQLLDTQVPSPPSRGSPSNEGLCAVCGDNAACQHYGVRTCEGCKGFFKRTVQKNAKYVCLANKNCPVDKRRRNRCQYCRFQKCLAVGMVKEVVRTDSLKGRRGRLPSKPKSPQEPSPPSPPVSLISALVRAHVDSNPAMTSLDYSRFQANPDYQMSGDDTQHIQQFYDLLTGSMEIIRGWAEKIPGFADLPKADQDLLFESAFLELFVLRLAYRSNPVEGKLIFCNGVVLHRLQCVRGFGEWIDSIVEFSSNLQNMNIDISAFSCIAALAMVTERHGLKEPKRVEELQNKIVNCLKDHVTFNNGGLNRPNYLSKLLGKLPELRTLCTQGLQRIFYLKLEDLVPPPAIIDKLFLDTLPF

[3] = molecular target: T1, Nuclear receptor subfamily 4 group A member 2; assay: Agonist activity at Gal4-fused human Nurr1 LBD transfected in human HEK293T cells co-transfected with pFR-Luc/pRL-SV40 assessed as activation of luciferase activity incubated for 16 hrs by Dual-Glo luciferase assay
[4] = molecular target: T1, Nuclear receptor subfamily 4 group A member 2; assay: Binding affinity to Nurr1 LBD (unknown origin) at 200 uM by Isothermal titration calorimetry
[5] = system: HEK-293T; assay: Cytotoxicity against human HEK293T cells assessed as reduction in cell viability at 100 uM incubated for 24 hrs by WST-8 assay; type: toxicity, cell-based
Outline: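 HEK293T cells were seeded on collagen G-coated wells, 10,000 per well, and after 24 h exposed to compound in Opti-MEM with 0.1% DMSO for 24 h; 0.1% DMSO alone served as untreated control. Metabolic activity was read by WST-8 (10%, 4 h) absorbance at 450 nm. Four biologically independent repeats.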

[6] = molecular target: Nuclear receptor subfamily 4 group A member 2 (Rattus norvegicus) (UniProt Q07917); assay: Agonist activity at Nurr1 in rat N27 cells assessed as increase in VMAT mRNA expression level at 30 to 100 uM incubated for 16 hrs by qPCR analysis; type: cell-based; details: filed as agonist, dose 30-100 µM
Sequence of Nuclear receptor subfamily 4 group A member 2 (Rattus norvegicus) (Q07917 whole entry): as the sequence (P43354 whole entry, the tested form may be a part) above, with T131S, P182R, E354D counted along it
Outline: (§1)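 Rat N27 dopaminergic cells in RPMI 1640 with 10% FCS, switched to 0.2% FCS 7 h after seeding and held 24 h more. Stimulated 16 h with compound in 0.1% DMSO, with 0.1% DMSO as vehicle control. Total RNA was heat-linearized at 65 °C before reverse transcription. SYBR green qPCR ran 40 cycles with a melt curve. Target mRNA normalized to GAPDH by ΔCt, expressed relative to vehicle.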

[7] = molecular target: Nuclear receptor subfamily 4 group A member 2 (Rattus norvegicus) (UniProt Q07917); assay: Agonist activity at Nurr1 in rat N27 cells assessed as increase in SOD1 mRNA expression level at 30 to 100 uM incubated for 16 hrs by qPCR analysis; type: cell-based; details: filed as agonist, dose 30-100 µM
Outline: as §1

[8] = molecular target: Nuclear receptor subfamily 4 group A member 2 (Rattus norvegicus) (UniProt Q07917); assay: Agonist activity at Nurr1 in rat N27 cells assessed as increase in SOD2 mRNA expression level at 30 to 100 uM incubated for 16 hrs by qPCR analysis; type: cell-based; details: filed as agonist, dose 30-100 µM
Outline: as §1

[9] = molecular target: Nuclear receptor subfamily 4 group A member 2 (Rattus norvegicus) (UniProt Q07917); assay: Agonist activity at Nurr1 in rat N27 cells assessed as increase in TH mRNA expression level at 30 to 100 uM incubated for 16 hrs by qPCR analysis; type: cell-based; details: filed as agonist, dose 30-100 µM
Outline: as §1

[10] = system: HEK293T; assay: (§2) Agonist activity at Nurr1 LBD (unknown origin) transfected in human HEK293T cells co-transfected with pFR-Luc/pRL-SV40 assessed as maximum activation of luciferase activity at 1 uM incubated for 16 hrs in presence of 5-Chloro-N-{5-chloro-2-[2-(dimethylamino)ethoxy]phenyl}-1H-indole-6-carboxamide by Gal4 hybrid reporter gene assay relative to control; type: cell-based; details: filed as agonist
Outline: (§3)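 Gal4–Nurr1 LBD hybrid reporter assay in HEK293T cells (DMEM high glucose, 10% FCS, 37 °C, 5% CO2), transiently transfected with pFA-CMV-hNurr1-LBD, pFR-Luc reporter and pRL-SV40 control. Treatment began 5 h after transfection, 16 h in Opti-MEM with 0.1% DMSO, read by dual luciferase. Firefly/Renilla ratio ×1000 gave RLU; fold activation taken vs untreated control. At least three independent experiments, each in duplicate.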

[11] = system: HEK293T; assay: as §2, with “7-Chloro-N-{5-chloro-2-[2-(dimethylamino)ethoxy]phenyl}quinolin-4-amine” for “5-Chloro-N-{5-chloro-2-[2-(dimethylamino)ethoxy]phenyl}-1H-indole-6-carboxamide”; type: cell-based; details: filed as agonist
Outline: as §3

[12] = Glutathione reactivity at pH 7.4 assessed as compound remaining at 125 uM incubated upto 24 hrs by LC-UV-ESI-MS analysis; type: physicochemical; details: pH 7.4, 24 h
Outline: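 Compound (125 μM final) was shaken at 37 °C with 2.5 mM glutathione in PBS pH 7.4 (1% DMSO final). Aliquots at 0, 6, 18 and 24 h were diluted in mobile phase containing an internal standard. They were analyzed by reversed-phase LC with UV at 254 nm and positive ESI-MS in SIM mode. AUC was corrected to the internal standard. Run three times.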

Row | SMILES | Activity [1] | other results
1 | NC1CCC(CC2CCC(NC(=O)c3cc4[nH]ccc4cc3Cl)CC2)CC1 (stereo not given) | Toxic | –
2 | O=C(NCCC12CCCN1CCC2)c1cc2[nH]ccc2cc1Cl | Non-Toxic | –
3 | O=C(NCCNC1CCCCC1)c1cc2[nH]ccc2cc1Cl | Non-Toxic | –
4 | NCCc1c[nH]c2ccc(F)cc12 | Non-Toxic | –
5 | CCN1CCN(c2ccc(Cl)cc2N)CC1 | Non-Toxic | –
6 | NC(=O)CC1(NC(=O)c2cc3[nH]ccc3cc2Cl)CCCCC1 | Non-Toxic | –
7 | CCCCN1CCC(CNC(=O)c2cc3[nH]ccc3cc2Cl)C1 (stereo not given) | Non-Toxic | Kd [2]: 16 µM; EC50 [3]: 28 µM
8 | NCCC12CCCN1CCC2 | Non-Toxic | –
9 | CC(C)N1CCC(NC(=O)c2cc3[nH]ccc3cc2Cl)CC1 | Non-Toxic | Activity [4]: inactive; Activity [5]: Non-Toxic
10 | Clc1ccc2[nH]ccc2c1 | – | Activity [6]: Dose-Dependent Effect; Activity [7]: Dose-Dependent Effect; EC50 [3]: 40 µM; Activity [8]: Dose-Dependent Effect; Activity [9]: Dose-Dependent Effect
11 | NCC1CCN(Cc2ccccc2)CC1 | Non-Toxic | –
12 | O=C(NCC1CCN(Cc2ccccc2)CC1)c1cc2[nH]ccc2cc1Cl | Non-Toxic | –
13 | CN1CCC(Nc2ccccc2NC(=O)c2cc3[nH]ccc3cc2Cl)CC1 | Non-Toxic | –
14 | CCN(CC)C1CCC(NC(=O)c2cc3[nH]ccc3cc2Cl)CC1 (stereo not given) | Non-Toxic | Activity [4]: inactive; Activity [5]: Non-Toxic
15 | CCN1CCN(c2ccc(Cl)cc2NC(=O)c2cc3[nH]ccc3cc2Cl)CC1 | Non-Toxic | –
16 | CN(C)CCOc1ccc(Cl)cc1N | Non-Toxic | –
17 | CN1CCC(CN)(c2ccccc2)CC1 | Non-Toxic | –
18 | CN(C)C(CNC(=O)c1cc2[nH]ccc2cc1Cl)c1ccc(F)cc1 (stereo not given) | Non-Toxic | –
19 | CC(C)CN1CCC(N)CC1 | Non-Toxic | –
20 | NC(=O)CC1(N)CCCCC1 | Non-Toxic | –
21 | CN1CCC(CNC(=O)c2cc3[nH]ccc3cc2Cl)(c2ccccc2)CC1 | Non-Toxic | –
22 | CN(C)C(CN)c1ccc(F)cc1 (stereo not given) | Non-Toxic | –
23 | CC(C)CN1CCC(NC(=O)c2cc3[nH]ccc3cc2Cl)CC1 | Non-Toxic | –
24 | NCc1ccc2[nH]ncc2c1 | Non-Toxic | –
25 | NCc1ccc2cc[nH]c2c1 | Non-Toxic | –
26 | O=C(Nc1ccccc1NCCCn1ccnc1)c1cc2[nH]ccc2cc1Cl | Non-Toxic | –

Row | SMILES | Activity [1] | other results
27 | C#CCOc1cccc(-c2ccc(NC(=O)C3=C(C(=O)O)CCC3)c(F)c2)c1 | – | Emax [10]: 134%; Emax [11]: 177%
28 | O=C(NCc1ccc2[nH]ncc2c1)c1cc2[nH]ccc2cc1Cl | Toxic | –
29 | CCN(CC)CC1CCCCC1N (stereo not given) | Toxic | –
30 | CN1CCC(Nc2ccccc2N)CC1 | Toxic | –
31 | NCc1cc(N)cc(C(F)(F)F)c1 | Non-Toxic | –
32 | CN(C)Cc1ccccc1CNC(=O)c1cc2[nH]ccc2cc1Cl | Non-Toxic | –
33 | Nc1ccccc1NCCCn1ccnc1 | Non-Toxic | –
34 | CCCCN1CCC(CN)C1 (stereo not given) | Non-Toxic | –
35 | CN(C)CCOc1ccc(Cl)cc1NC(=O)c1cc2c(ccn2C)cc1Cl | – | Kd [2]: 1 µM; EC50 [3]: 16 µM
36 | CC(C)N1CCC(N)CC1 | Non-Toxic | –
37 | O=C(NCCN1CCC2CCCCC2C1)c1cc2[nH]ccc2cc1Cl (stereo not given) | Non-Toxic | Activity [5]: Non-Toxic; Kd [2]: 3.2 µM; EC50 [3]: 12 µM
38 | O=C(NCc1ccc2cc[nH]c2c1)c1cc2[nH]ccc2cc1Cl | Non-Toxic | –
39 | CCN(CC)CC1CCCCC1NC(=O)c1cc2[nH]ccc2cc1Cl (stereo not given) | Non-Toxic | –
40 | CN(C)CCc1ccc(CN)cc1 | Non-Toxic | –
41 | CCN(CC)C1CCC(N)CC1 (stereo not given) | Non-Toxic | –
42 | CC1CCN(CCCN)CC1 | Non-Toxic | –
43 | CN(C)Cc1ccccc1CN | Non-Toxic | –
44 | NC1CCC(CC2CCC(N)CC2)CC1 (stereo not given) | Non-Toxic | –
45 | CN(C)CCOc1ccc(Cl)cc1NC(=O)c1cc2[nH]ccc2cc1Cl | Non-Toxic | Stability [12]: Stable; Activity [5]: Non-Toxic
46 | Nc1cc(CNC(=O)c2cc3[nH]ccc3cc2Cl)cc(C(F)(F)F)c1 | Toxic | –
47 | NCCNC1CCCCC1 | Non-Toxic | –
48 | O=C(NCCc1c[nH]c2ccc(F)cc12)c1cc2[nH]ccc2cc1Cl | Toxic | –
49 | NCCN1CCC2CCCCC2C1 (stereo not given) | Non-Toxic | –
50 | CC1CCN(CCCNC(=O)c2cc3[nH]ccc3cc2Cl)CC1 | Non-Toxic | Activity [4]: inactive; Activity [5]: Non-Toxic
51 | CN(C)CCc1ccc(CNC(=O)c2cc3[nH]ccc3cc2Cl)cc1 | Non-Toxic | –
